# Experimental data taken from ChEMBL document CHEMBL4431339, “1,2,3-Triazoles as Amide Bioisosteres: Discovery of a New Class of Potent HIV-1 Vif Antagonists” (J Med Chem, 2016).
# Calls of active or inactive are those of the source. Unless noted, the rule behind the calls is not given here.
# Experiments:
# [1] = biological target: Virion infectivity factor (Human immunodeficiency virus type 1 group M subtype B (isolate NY5)(HIV-1)) (UniProt P12504); experiment: Antagonist activity against HIV-1 Vif in human MT4 cells assessed as inhibition of viral infection at 50 uM measured after 16 hrs by cell-based assay; details: Human immunodeficiency virus 1
# Summary of the method: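 Antiviral activity was measured against wild-type HIV-1 in permissive MT-4 cells as a Vif-specificity counter-screen. RN-18 was the positive control, and cells cultured without inhibitor were the negative control. "No activity" means no inhibition at 50 µM.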
# [2] = biological target: Virion infectivity factor (Human immunodeficiency virus type 1 group M subtype B (isolate NY5)(HIV-1)) (UniProt P12504); experiment: Antagonist activity against HIV-1 GFP-tagged Vif in human HEK293FT cells co-expressing HA-tagged A3G assessed as upregulation of A3G levels at 50 uM measured after 16 hrs by immunoblotting method; format: cell-based; details: Human immunodeficiency virus 1
# Summary of the method: (§1)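 HEK293FT cells co-expressing HA-tagged A3G and either GFP-tagged Vif or Vif were incubated with or without compound (50 µM) for 16 h. Cell extracts were immunoblotted with anti-HA (A3G), anti-GFP (Vif) and anti-GAPDH antibodies. Untreated cells served as the comparison, and choline chloride was included as a negative control in the triazole series.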
# [3] = biological target: Virion infectivity factor (Human immunodeficiency virus type 1 group M subtype B (isolate NY5)(HIV-1)) (UniProt P12504); experiment: Antagonist activity against HIV-1 GFP-tagged Vif in human HEK293FT cells co-expressing HA-tagged A3G assessed as downregulation of Vif expression expression at 50 uM measured after 16 hrs by immunoblotting method; format: cell-based; details: Human immunodeficiency virus 1; summary of the method: as §1
# HeLa = experiment: Cytotoxicity against human HeLa cells at 50 uM measured after 16 hrs by MTS assay relative to DMSO control; format: cell-based
# [4] = biological target: Virion infectivity factor (Human immunodeficiency virus type 1 group M subtype B (isolate NY5)(HIV-1)) (UniProt P12504); experiment: Antagonist activity against HIV-1 Vif in human H9 cells expressing A3G assessed as inhibition of viral replication by reverse transcriptase assay relative to vehicle-treated control; format: cell-based; details: Human immunodeficiency virus 1
# Summary of the method: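 Antiviral activity was measured against wild-type HIV-1 in non-permissive (A3G-expressing) H9 cells and reported as IC50. RN-18 was the positive control, and cells cultured without inhibitor were the negative control. Selected compounds were tested across doses, and MTS cell viability was checked in parallel at 50 µM.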
# Sequence of Virion infectivity factor (Human immunodeficiency virus type 1 group M subtype B (isolate NY5)(HIV-1)) (P12504 whole entry): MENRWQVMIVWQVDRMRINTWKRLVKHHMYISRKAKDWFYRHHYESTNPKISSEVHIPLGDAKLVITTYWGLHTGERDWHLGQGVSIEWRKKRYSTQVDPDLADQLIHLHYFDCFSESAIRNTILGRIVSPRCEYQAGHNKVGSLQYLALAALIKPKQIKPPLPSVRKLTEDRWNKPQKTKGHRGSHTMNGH
SMILES,Activity [1],also measured
COc1ccc(-n2cc(-c3ccccc3S(=O)(=O)c3ccc([N+](=O)[O-])cc3)nn2)c(OC)c1,inactive,
COc1ccccc1-n1cc(-c2ccccc2S(=O)(=O)c2ccc([N+](=O)[O-])cc2)nn1,inactive,
COc1cccc(-n2cc(-c3ccccc3Sc3ccc(C(F)(F)F)cc3)nn2)c1OC,inactive,
COc1ccc(OC)c(-n2cc(-c3ccccc3Sc3ccc(N)cc3)nn2)c1,inactive,
COC(=O)c1ccc(S(=O)(=O)c2ccccc2-c2cn(-c3ccccc3OC)nn2)cc1,inactive,
COc1cccc(OC)c1-n1cc(-c2ccccc2Sc2ccc(C(F)(F)F)cc2)nn1,inactive,
COC(=O)c1ccc(Sc2ccccc2-c2cn(-c3c(F)cccc3OC)nn2)cc1,inactive,
COc1cccc(-n2cc(-c3ccccc3Sc3ccc(C(=O)O)cc3)nn2)c1OC,inactive,
COc1cccc(OC)c1-n1cc(-c2ccccc2S(=O)(=O)c2ccc(N)cc2)nn1,inactive,
COC(=O)c1ccc(S(=O)(=O)c2ccccc2-c2cn(-c3c(F)cccc3OC)nn2)cc1,inactive,
COc1cccc(-n2cc(-c3ccccc3S(=O)(=O)c3ccc(N)cc3)nn2)c1OC,inactive,
COc1ccccc1-n1cc(-c2ccccc2S(=O)(=O)c2ccc(N)cc2)nn1,inactive,Activity [2]: Active; Activity [3]: Active
COc1ccc(OC)c(-n2cc(-c3ccccc3S(=O)(=O)c3ccc([N+](=O)[O-])cc3)nn2)c1,inactive,Activity (HeLa): Non-Toxic; inhibition [4]: Dose-dependent effect
COc1cccc(OC)c1-n1cc(-c2ccccc2S(=O)(=O)c2ccc(C(=O)O)cc2)nn1,inactive,
COC(=O)c1ccc(Sc2ccccc2-c2cn(-c3cc(OC)ccc3OC)nn2)cc1,inactive,Activity [2]: Active; Activity [3]: Active
COc1ccc(-n2cc(-c3ccccc3S(=O)(=O)c3ccc(N)cc3)nn2)c(OC)c1,inactive,
COc1cccc(OC)c1-n1cc(-c2ccccc2S(=O)(=O)c2ccc(C(F)(F)F)cc2)nn1,inactive,
COc1ccc(Sc2ccccc2-c2cn(-c3ccc(OC)cc3OC)nn2)cc1,inactive,
COc1ccc(S(=O)(=O)c2ccccc2-c2cn(-c3ccccc3OC)nn2)cc1,inactive,
COC(=O)c1ccc(S(=O)(=O)c2ccccc2-c2cn(-c3cccc(OC)c3OC)nn2)cc1,inactive,
COc1cccc(OC)c1-n1cc(-c2ccccc2S(=O)(=O)c2ccc([N+](=O)[O-])cc2)nn1,inactive,
COc1ccc(S(=O)(=O)c2ccccc2-c2cn(-c3cc(OC)ccc3OC)nn2)cc1,inactive,
COc1ccc(OC)c(-n2cc(-c3ccccc3Sc3ccc(C(F)(F)F)cc3)nn2)c1,inactive,
COc1cccc(-n2cc(-c3ccccc3S(=O)(=O)c3ccc(C(F)(F)F)cc3)nn2)c1OC,inactive,

SMILES,Activity [1],also measured
COc1ccccc1-n1nncc1-c1ccccc1Sc1ccc([N+](=O)[O-])cc1,,Activity [2]: Active; Activity [3]: Active
COc1cccc(OC)c1-n1cc(-c2ccccc2Sc2ccc([N+](=O)[O-])cc2)nn1,inactive,
COc1ccc(-n2cc(-c3ccccc3Sc3ccc(C(=O)O)cc3)nn2)c(OC)c1,inactive,
COc1ccc(S(=O)(=O)c2ccccc2-c2cn(-c3c(F)cccc3OC)nn2)cc1,inactive,
COc1ccc(Sc2ccccc2-c2cn(-c3c(OC)cccc3OC)nn2)cc1,inactive,
COc1cccc(OC)c1-n1cc(-c2ccccc2Sc2ccc(C(=O)O)cc2)nn1,inactive,
COc1ccc(-n2cc(-c3ccccc3Sc3ccc([N+](=O)[O-])cc3)nn2)c(OC)c1,inactive,
COc1ccc(OC)c(-n2cc(-c3ccccc3S(=O)(=O)c3ccc(N)cc3)nn2)c1,inactive,Activity [2]: Active; Activity [3]: Active; Activity (HeLa): Non-Toxic; inhibition [4]: Dose-dependent effect
COc1ccc(Sc2ccccc2-c2cn(-c3cccc(OC)c3OC)nn2)cc1,inactive,
COc1cccc(F)c1-n1cc(-c2ccccc2Sc2ccc(C(F)(F)F)cc2)nn1,inactive,
COC(=O)c1ccc(S(=O)(=O)c2ccccc2-c2cn(-c3cc(OC)ccc3OC)nn2)cc1,inactive,
COc1ccc(-n2cc(-c3ccccc3S(=O)(=O)c3ccc(C(=O)O)cc3)nn2)c(OC)c1,inactive,
COc1ccc(S(=O)(=O)c2ccccc2-c2cn(-c3c(OC)cccc3OC)nn2)cc1,inactive,
COc1cccc(F)c1-n1cc(-c2ccccc2S(=O)(=O)c2ccc(C(F)(F)F)cc2)nn1,inactive,
COc1ccc(S(=O)(=O)c2ccccc2-c2cn(-c3ccc(OC)cc3OC)nn2)cc1,inactive,
COC(=O)c1ccc(S(=O)(=O)c2ccccc2-c2cn(-c3ccc(OC)cc3OC)nn2)cc1,inactive,
COc1cccc(F)c1-n1cc(-c2ccccc2S(=O)(=O)c2ccc(C(=O)O)cc2)nn1,inactive,
COc1ccc(-n2cc(-c3ccccc3S(=O)(=O)c3ccc(C(F)(F)F)cc3)nn2)c(OC)c1,inactive,
COc1ccc(OC)c(-n2cc(-c3ccccc3S(=O)(=O)c3ccc(C(F)(F)F)cc3)nn2)c1,inactive,
COc1cccc(-n2cc(-c3ccccc3S(=O)(=O)c3ccc(C(=O)O)cc3)nn2)c1OC,inactive,
COc1cccc(-n2cc(-c3ccccc3Sc3ccc(N)cc3)nn2)c1OC,inactive,
COc1ccc(Sc2ccccc2-c2cn(-c3cc(OC)ccc3OC)nn2)cc1,inactive,
COc1cccc(F)c1-n1cc(-c2ccccc2S(=O)(=O)c2ccc(N)cc2)nn1,inactive,
COc1cccc(F)c1-n1cc(-c2ccccc2Sc2ccc(N)cc2)nn1,inactive,

SMILES,Activity [1],also measured
COc1ccc(OC)c(-n2cc(-c3ccccc3S(=O)(=O)c3ccc(C(=O)O)cc3)nn2)c1,inactive,Activity [2]: Active; Activity [3]: Active
COc1cccc(-n2cc(-c3ccccc3S(=O)(=O)c3ccc([N+](=O)[O-])cc3)nn2)c1OC,inactive,
COc1ccc(S(=O)(=O)c2ccccc2-c2cn(-c3cccc(OC)c3OC)nn2)cc1,inactive,
COc1ccc(Sc2ccccc2-c2cn(-c3c(F)cccc3OC)nn2)cc1,inactive,
COc1ccccc1-n1cc(-c2ccccc2S(=O)(=O)c2ccc(C(=O)O)cc2)nn1,inactive,Activity [2]: Active; Activity [3]: Active
COc1cccc(OC)c1-n1cc(-c2ccccc2Sc2ccc(N)cc2)nn1,inactive,
COc1ccc(Sc2ccccc2-c2cn(-c3ccccc3OC)nn2)cc1,inactive,
COc1ccccc1-c1nnc(-c2ccccc2Sc2ccc([N+](=O)[O-])cc2)o1,,Activity [2]: Active; Activity [3]: Active
COC(=O)c1ccc(S(=O)(=O)c2ccccc2-c2cn(-c3c(OC)cccc3OC)nn2)cc1,inactive,
COC(=O)c1ccc(Sc2ccccc2-c2cn(-c3ccc(OC)cc3OC)nn2)cc1,inactive,Activity (HeLa): Non-Toxic; inhibition [4]: Dose-dependent effect
COC(=O)c1ccc(Sc2ccccc2-c2cn(-c3ccccc3OC)nn2)cc1,inactive,
COc1cccc(F)c1-n1cc(-c2ccccc2S(=O)(=O)c2ccc([N+](=O)[O-])cc2)nn1,inactive,
COC(=O)c1ccc(Sc2ccccc2-c2cn(-c3c(OC)cccc3OC)nn2)cc1,inactive,Activity (HeLa): Non-Toxic; inhibition [4]: Dose-dependent effect
COc1ccccc1-n1cc(-c2ccccc2S(=O)(=O)c2ccc(C(F)(F)F)cc2)nn1,inactive,
COc1cccc(-n2cc(-c3ccccc3Sc3ccc([N+](=O)[O-])cc3)nn2)c1OC,inactive,Activity (HeLa): Non-Toxic; inhibition [4]: Dose-dependent effect
COc1ccccc1-n1cc(-c2ccccc2Sc2ccc(N)cc2)nn1,inactive,
COc1cccc(F)c1-n1cc(-c2ccccc2Sc2ccc([N+](=O)[O-])cc2)nn1,inactive,
COc1ccc(-n2cc(-c3ccccc3Sc3ccc(N)cc3)nn2)c(OC)c1,inactive,
COc1ccc(-n2cc(-c3ccccc3Sc3ccc(C(F)(F)F)cc3)nn2)c(OC)c1,inactive,
COc1ccccc1-n1cc(-c2ccccc2Sc2ccc(C(=O)O)cc2)nn1,inactive,
COc1cccc(F)c1-n1cc(-c2ccccc2Sc2ccc(C(=O)O)cc2)nn1,inactive,
COC(=O)c1ccc(Sc2ccccc2-c2cn(-c3cccc(OC)c3OC)nn2)cc1,inactive,Activity (HeLa): Non-Toxic; inhibition [4]: Dose-dependent effect
COc1ccc(OC)c(-n2cc(-c3ccccc3Sc3ccc(C(=O)O)cc3)nn2)c1,inactive,
